# Screening data deposited in PubChem by The Scripps Research Institute Molecular Screening Center.
# In the library only some 1.4% were active in any assay of this set; here they are far more common.
# ZTA counter = blocks Epstein-Barr virus ZTA, an EBNA-1 counter-screen. AID 2234. actives 0.15% (n = 320,000). inhibition, % at 11 µM. P03206. ZTA-DNA binding, fluorescence polarization; in the data active = inhibition above about 33%
# Target sequence (P03206 whole entry, looked up): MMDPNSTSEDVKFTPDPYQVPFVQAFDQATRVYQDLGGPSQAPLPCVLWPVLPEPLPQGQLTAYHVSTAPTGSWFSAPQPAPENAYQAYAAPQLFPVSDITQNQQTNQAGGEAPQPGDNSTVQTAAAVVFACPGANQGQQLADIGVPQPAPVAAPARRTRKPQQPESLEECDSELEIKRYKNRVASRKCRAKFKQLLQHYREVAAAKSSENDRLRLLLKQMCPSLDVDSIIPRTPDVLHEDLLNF
# EBNA-1 inh = blocks EBNA-1 binding to DNA; inhibition, % at 14.8 µM; AID 1950; actives 0.34% (n = 300,000); EBNA-1 DNA binding, fluorescence polarization; in the data active = inhibition above about 28%
# Fh CTSL1 inh = cathepsin L1 inhibition, PFM18AAP counter-screen. recombinant F. hepatica cathepsin L1, Z-Leu-Arg-MCA fluorescence. inhibition, % at 5.96 µM. actives 0.49% (n = 300,000). AID 1906;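 active = inhibition above the mean of all tested compounds plus 3 SD, set per screening campaign, cut at about 17% in these data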;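 also: 0% = plate median of test compound wells and 100% = 1 µM Z-Phe-Ala-diazomethylketone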
# NS3 helicase inh = inhibitors of Hepatitis C virus NS3 helicase | NS3 helicase DNA unwinding, Cy5 molecular beacon fluorescence | AID 1800 | actives 0.56% (n = 290,000) | inhibition, % at 10.9 µM;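 active = inhibition above the mean of all tested compounds plus 3 SD, set per campaign, cut at about 35% in these data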;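 also: 0% = DMSO wells and 100% = thioflavine S control wells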
#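 test system = hepatitis C virus NS3 helicase domain fragment enzyme | reagent = annealed dual-labelled DNA beacon duplex, ATP-started | times = 1 h at 25 °C | detection = Cy5 fluorescence, 0 and 60 min reads | read-out basis = percent inhibition from t60/t0 fluorescence ratio | control set = DMSO and thioflavine S | replication = one well per compound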
# * hit, by the source's call; nt = no result given.
SMILES,ZTA counter,EBNA-1 inh,Fh CTSL1 inh,NS3 helicase inh
CC(C)(C)CC(=O)Nc1cc(S(=O)(=O)N2CCCCCC2)ccc1Cl,1,13,-2,-5
C=CCNc1nc(-c2ccc(Cl)cc2)cs1,-5,6,25*,-6
COC(=O)c1ccc(COc2ccc(/C=N/Nc3cccc(C(=O)O)c3)cc2)cc1,8,2,-4,0
C=CCn1c(CSc2nnc(-c3ccccc3)n2C)n[nH]c1=S,-19,3,28*,14
COc1ccccc1/C=C(/CC(=O)NCc1ccc2c(c1)OCO2)c1nc2ccccc2s1,-1,36*,3,35
Cc1ccsc1C=Nc1ccc(O)cc1,38*,-2,102*,24
O=C(CCl)N1CCN(S(=O)(=O)c2ccc3ccccc3c2)CC1,13,14,19*,-6
O=C(OC1CCCCC1)c1ccc2c(c1)C1C=CCC1C(C(=O)O)N2 (centres undefined),nt,nt,nt,40*
COC(=O)c1cccc(N2C(=O)C(Cl)=C(N3CCOCC3)C2=O)c1,8,0,32*,0
CC(=O)C1=C(C)NC(SCC(=O)c2ccc(-c3ccccc3)cc2)=C(C#N)C1c1cccnc1 (centres undefined),4,36*,1,-14
Cc1onc(C(=O)Nc2sc3c(c2C#N)CCCC3)c1[N+](=O)[O-],-20,5,23*,5
Cc1csc(CN(C)C(=O)C2CCC(=O)N(CCN(C)C)C2)n1 (centres undefined),-15,-8,19*,16
CCOC(=O)C1(CCOc2ccccc2)CCN(C(=O)CCSC)CC1,37*,-1,1,-8
Cc1cc(C)c(OCC(=O)NCC(c2ccco2)N2CCCCC2)c(C)c1 (centres undefined),-6,nt,nt,nt
Cc1ccn2c(=O)c(C(=O)NCCCN3CCCC3=O)c(O)nc2c1,13,-3,50*,-2
NC(=O)c1sc2nc(-c3cccs3)ccc2c1N,-18,0,0,0
Cc1ccc(NC2=C/C(=N\S(=O)(=O)c3cccs3)c3ccccc3C2=O)c(C)c1,-8,-6,88*,-7
Cc1ccc(-n2nnnc2SCC(=O)c2cc(C)n(CC3CCCO3)c2C)cc1 (centres undefined),-7,101*,1,nt
Cc1c(N)cccc1-n1cnnn1,13,11,-4,15
O=C1C(=O)c2ccc(-c3ccccc3)cc2-c2ccccc21,6,-6,109*,9
CCCc1cc(C(=O)Nc2ccc(C(C)=O)cc2)no1,-13,0,17*,-3
Cc1nnc(SCCC#N)n(CCC#N)c1=O,16,-5,-4,0
CC1(CC(=O)N/N=C/c2cc3c(cc2Br)OCO3)OCCO1,-16,-3,17*,-1
Cc1sc(NC(=O)CCl)c(C(=O)c2ccccc2)c1C,-14,5,53*,8
CC(C)N1CCN(Cc2cccn2-c2ccccn2)CC1CCO (centres undefined),1,1,2,-1
SMILES,ZTA counter,EBNA-1 inh,Fh CTSL1 inh,NS3 helicase inh
CC(Oc1ccccc1)C(=O)N1CCC2(CC1)Oc1ccc(Cl)cc1C(=O)C21CC(c2ccccc2)=NO1 (centres undefined),-8,-1,1,nt
O=C(O)C(C(=O)/C=C/c1ccco1)=C1SCCS1,3,-4,3,31
COc1ccccc1OCc1ccc(C(=O)N2CCN(C(=O)c3ccco3)CC2)cc1,11,12,2,-1
Cc1ccc(C)c(OCCCC(C)(C)C(=O)O)c1,2,-2,-3,8
CCC1CCCN1Cn1cnc2c([nH]c3ccc(Cl)cc32)c1=O (centres undefined),-8,1,19*,-3
CCC(=O)Nc1ccc(NC(=S)NC(=O)c2cc3ccccc3o2)cc1,10,5,0,3
O=C(NNC(=S)NC(=O)c1ccco1)c1ccc(F)cc1,-8,-4,11,-1
O=C(Nc1nc2ccccc2s1)c1ccc([N+](=O)[O-])o1,-7,7,6,21
CSCCC(NC(=O)C1CCC(C)CC1)C(=O)NCCN1CCOCC1 (centres undefined),7,-6,38*,8
O=C(O)c1cc(Cl)ccc1-c1ccc(/C=C/c2cc(C(F)(F)F)[nH]c(=O)n2)o1,53*,43*,6,35
Cc1ccc(Cn2c(NCCc3ccccc3)nc3c2c(=O)n(C)c(=O)n3C)cc1,-2,9,-1,10
COCCN=C1OC(=O)N2C(=O)C3=C4[C@@H](C[C@H]5C(=O)N(c6ccccc6)C(=O)[C@H]5[C@H]4[C@@]12Cc1ccccc1)[C@H]1C(=O)N(c2ccccc2)C(=O)[C@H]1[C@H]3C,-12,-16,18*,nt
Clc1ccc(Cn2c(/C=C/c3ccco3)nc3ccccc32)cc1,-8,9,0,23
CC1=CC(=O)[C@H]2C(C)(C)CCC[C@]2(C)[C@@]1(O)CO,-5,9,49*,15
O=C1OC(c2ccccc2)=NC12CC2c1ccc(Cl)cc1 (centres undefined),-12,-9,21*,0
O=C(/C=C/c1ccccc1)c1ccccc1,11,3,-1,-8
O=C(Nc1ccc(Cc2ccncc2)cc1)C1CCC(N2C(=O)C3C4C=CC(C4)C3C2=O)CC1 (centres undefined),-24,-2,0,-7
CCC1CCC(C(=O)NC(CCSC)C(=O)NCCN(CC(C)C)CC(C)C)CC1 (centres undefined),-8,-1,31*,0
C=CCSc1nnc(-c2sc(-c3ccccc3)nc2C)n1C,11,12,0,-3
CCOC(=O)c1c(NC(=O)CCS(=O)(=O)c2ccccc2)sc2c1CC(C)(C)NC2(C)C,10,4,39*,-9
COc1ccc(C(=O)c2c(C(F)(F)F)oc3c2C(=O)c2ccccc2C3=O)cc1OC,-24,-12,31*,-3
CC(OC(=O)c1ccc(=O)n(Cc2ccccc2)n1)C(=O)Nc1cccc(Cl)c1 (centres undefined),10,-2,17*,nt
C=CCC1NS(=O)(=O)OCC1NC(=O)OCC(Cl)(Cl)Cl (centres undefined),4,10,20*,3
COc1ccc(Br)cc1CNc1ccc2[nH]c(=O)[nH]c2c1,-1,-14,-5,2
O=C(CSc1cc(Cl)ccc1Cl)NCC(=O)Nc1ccc(F)c(F)c1F,-1,3,18*,-2
Cc1nn(C)cc1CNC(=O)C1CCC(=O)N(Cc2cccc(C(F)(F)F)c2)C1 (centres undefined),12,5,-2,-4
CC(NC(=O)CCl)c1ccc(Cl)c(Cl)c1 (centres undefined),-3,5,23*,-3
COc1ccc(/C=N/n2c(-c3cc(C)[nH]n3)n[nH]c2=S)cc1OC,8,-3,-2,-2
O=C(CSc1nc2ccccc2c(=O)[nH]1)c1ccccc1,-6,8,4,-1
Cc1cc(C)c(S(=O)(=O)N2CCCOC2CNC(=O)C(=O)NCc2cccnc2)c(C)c1 (centres undefined),9,4,-3,-7
